A selection: hits, their analogues and other compounds. The true share with any hit is near 3.5%.
MrgX1 ag: agonists of human MrgX1 receptor; B-score at 10 µM; Q96LB2; 310,000 tested, 0.44% active; MrgX1-HEK293 cells, Fluo-4 calcium fluorescence, agonist mode; stronger effect = higher value;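 active = calcium response B-score plate-corrected fluorescence ratio at least 3 library SD, with starting fluorescence B-score inside 5 SD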
Target sequence (Q96LB2 whole entry, looked up): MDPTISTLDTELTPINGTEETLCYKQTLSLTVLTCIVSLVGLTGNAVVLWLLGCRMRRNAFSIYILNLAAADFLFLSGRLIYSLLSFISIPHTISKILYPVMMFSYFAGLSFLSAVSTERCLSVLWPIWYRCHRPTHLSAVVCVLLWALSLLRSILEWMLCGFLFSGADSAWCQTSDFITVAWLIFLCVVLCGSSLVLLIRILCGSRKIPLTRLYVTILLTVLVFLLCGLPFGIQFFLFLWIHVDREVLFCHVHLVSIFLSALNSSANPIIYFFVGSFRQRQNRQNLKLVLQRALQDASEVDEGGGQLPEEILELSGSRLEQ
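System: HEK293 cells stably expressing human MrgX1 receptor; Dosing: test compound in the initial addition of three; Schedule: overnight plating, then 30 min 37 °C plus 30 min room-temperature dye loading; Detection: kinetic calcium dye fluorescence, Fluo-4 NW; Controls: per-plate positive and negative controls for Z′ factor.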
RGS4 pot: potentiators or activators of RGS4; HEK293 M3R/inducible RGS4, carbachol calcium flux Fluo4; stronger effect = lower value; B-score at 10 µM; 310,000 tested, 0.92% active; AID 463111;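 active = B-score of the integrated calcium signal more than 4 SD below the library mean, with starting fluorescence not abnormally high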;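 also: negative B-score means reduced calcium response which marks RGS4 activation or potentiation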
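Material: M3R-expressing HEK293 line, RGS4 induced by doxycycline | Schedule: Overnight RGS4 induction, 30 min dye load 37 °C, 20 min compound RT | Measured by: Fluo4 fluorescence kinetic imaging of calcium | Read-out: Integrated calcium ratio converted to B score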
MrgX1 antag: blocks BAM8-22 activation of human MrgX1 receptor; MRGX1-HEK293 calcium flux, Fluo-4, BAM8-22 antagonism; stronger effect = lower value; B-score at 10 µM; 310,000 tested, 1.3% active; AID 588676;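 active = calcium-response B-score plate-corrected more than 3 library SD below zero, starting fluorescence within 5 deviations, no agonist response on first addition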;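 also: peak minus trough fluorescence over baseline after final BAM8-22 challenge near maximal dose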
MrgX1 PAM: allosterically activates human MrgX1 receptor signaling. 310,000 tested, 0.63% active. B-score at 10 µM. MrgX1-HEK293, Fluo-4 calcium flux, FDSS; stronger effect = higher value. AID 588675. Q96LB2;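 active = plate-corrected calcium response at least 3 library SD above typical, normal starting fluorescence, not activating the receptor alone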;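 also: compound read alongside a low EC10 to EC30 dose of BAM8-22 agonist; peak minus trough fluorescence over baseline measured at the second addition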
RGS4 inh: inhibitors of human RGS4 | AID 463165 | B-score at 10 µM | P49798 | HEK293 M3R/RGS4 inducible, Fluo-4 calcium flux; stronger effect = higher value; triggered by carbachol at its EC20 | 310,000 tested, 0.45% active;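 active = B-score, a plate-corrected calcium signal, over three deviations above library mean, with baseline fluorescence within five deviations of library mean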;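 also: RGS4 expression induced by doxycycline in cells with stable M3 receptor; B-score is computed from the integrated fluorescence ratio over baseline after carbachol; higher B-score means a larger calcium signal and so more RGS4 inhibition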
RGS4 activ val: RGS4 activation, validation assay | 1,100 tested, 89% active | inhibition, % at 10 µM | shares compounds with RGS4 pot | HEK293 M3R/RGS4 inducible, carbachol calcium flux Fluo4;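 active = inhibition above 3 SD of the buffer control wells, cut at about 41% in these data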;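 also: signal is the integrated peak-minus-minimum Fluo4 fluorescence over baseline ratio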
M3R Ca counter: activity in cells without induced RGS4 expression; shares compounds with RGS4 pot; HEK293 M3R non-induced RGS4, Fluo4 calcium flux; after carbachol challenge at its EC90; inhibition, % at 10 µM; 1,100 tested, 82% active; AID 602283;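 active = inhibition exceeding 3 SD of buffer-only control wells, cut at about 26% in these data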;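 also: percent drop in integrated peak-minus-baseline over baseline Fluo4 ratio after carbachol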
The depositor's hits bear a star; i = inactive; x = no result shown.

SMILES	MrgX1 ag	RGS4 pot	MrgX1 antag	MrgX1 PAM	RGS4 inh	RGS4 activ val	M3R Ca counter
COc1cc(CN2CCNC(=O)C2CC(=O)N(C)CCC2CCOCC2)cc(OC)c1 (stereo not given)	i	i	i	i	i	x	x
CCCc1nc2ccccc2c(C(=O)OCC(=O)Nc2cccc(S(=O)(=O)N3CCOCC3)c2)c1CC	i	-8.86*	i	i	i	91.5*	91.8*
C=CCn1c(=NC(=O)c2cccc(N3C(=O)CCC3=O)c2)sc2cccc(OC)c21	i	-10.2*	i	i	i	92.0*	72.8*
O=C(c1ccc(-c2cccc(Cl)c2Cl)o1)N1CCOCC1	i	i	i	i	i	x	x
CCCc1cc(=O)oc2cc(C)cc(OC(C)C(=O)N[C@@H](Cc3c[nH]c4ccccc34)C(=O)O)c12 (stereo not given in full)	i	-14.1*	i	i	i	0.0	0.0
CN(C)S(=O)(=O)c1ccc(C(=O)NCC(C)(C)CN=C2NS(=O)(=O)c3ccccc32)cc1	i	i	i	i	i	x	x
COc1cc2cc(CN(Cc3nnnn3Cc3ccco3)C3CCCCC3)c(=O)[nH]c2cc1OC	i	i	i	i	i	x	x
COC(=O)C(O)(CC(=O)Nc1ccc(Cl)cc1Cl)C(F)(F)F (stereo not given)	i	-9.21*	i	i	i	0.0	0.0
Nc1ncc(Br)cc1S(=O)(=O)NCCC(=O)N1CCN(c2ccccn2)CC1	i	-8.67*	i	i	i	75.0*	83.8*
CN1CCN(Cc2cccc(Oc3ccc(Cl)cc3)c2)CC1	i	-11.6*	i	i	i	90.5*	37.8*
O=C(c1cccc(C(=O)N2CCN(c3ncccn3)CC2)c1)N1CCN(c2ncccn2)CC1	i	i	i	i	i	x	x
O=S(=O)(c1ccc(Br)s1)N1CCC2(CC1)OCCO2	i	i	i	i	i	x	x
O=S(=O)(Nc1nc2ccccc2[nH]1)c1ccc(Cl)cc1	i	-9.42*	i	i	i	91.5*	90.3*
Cc1cccc(CS(=O)(=O)Cc2ccc(C(=O)NC3CCCC3)o2)c1	i	i	i	i	i	x	x
CCOCCCNc1ncnc2c1[nH]c1ccccc12	i	i	i	i	i	x	x
CN(Cc1ccccc1)S(=O)(=O)c1ccc(NS(=O)(=O)Cc2ccccc2)cc1	i	-8.84*	i	i	i	85.0*	57.3*
CCOc1ccccc1N1CCN(c2ncnc3scc(-c4ccc(OC)cc4)c23)CC1	i	-10.7*	i	i	i	90.5*	43.3*
CC(C)c1ccc(NC(=O)CCNS(=O)(=O)c2cccc3nsnc23)cc1	i	-8.02*	i	i	i	0.0	0.0
COCCNCC(=O)Nc1ccccc1Sc1ccccc1	i	i	i	i	i	x	x
CN(CC1CCCN(CCc2cccc(C(F)(F)F)c2)C1)C(=O)c1cc2ccccc2o1 (stereo not given)	x	-11.7*	x	x	i	92.0*	74.3*
Nc1c(-c2cccc(Cl)c2)cnn1-c1cccc(C(F)(F)F)c1	i	i	i	i	i	x	x
CSc1ncccc1C(=O)NCCc1ccccc1	i	i	i	i	i	x	x
CCC(CC)C1C(C#N)=C(N)Oc2cc(C)oc(=O)c21 (stereo not given)	i	i	i	i	i	x	x
O=C(O)CSc1nnnn1-c1ccccc1	i	i	i	i	i	x	x
Cc1nn(-c2ccccc2)c2nc(C(F)(F)F)[nH]c(=O)c12	i	i	i	i	i	x	x
CC1CCCN(CC(=O)Nc2ccc(S(=O)(=O)N3CCCC3)cc2)C1 (stereo not given)	i	-9.22*	i	i	i	85.0*	40.8*

Screening results deposited in PubChem BioAssay by Johns Hopkins Ion Channel Center.
